KCNQ1 block – blocks the human KCNQ1 potassium channel; CHO-K1 KCNQ1, FluxOR thallium flux fluorescence; hits give high values; 310,000 tested, 1.3% active; B-score at 10 µM; AID 2642;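 active means compounds whose thallium flux B-score, printed positive for inhibition, exceeds three library SD while starting fluorescence stays within three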;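 further: channel opened by potassium depolarization with thallium stimulus after 20 min compound exposure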
Target sequence (P51787 whole entry, looked up): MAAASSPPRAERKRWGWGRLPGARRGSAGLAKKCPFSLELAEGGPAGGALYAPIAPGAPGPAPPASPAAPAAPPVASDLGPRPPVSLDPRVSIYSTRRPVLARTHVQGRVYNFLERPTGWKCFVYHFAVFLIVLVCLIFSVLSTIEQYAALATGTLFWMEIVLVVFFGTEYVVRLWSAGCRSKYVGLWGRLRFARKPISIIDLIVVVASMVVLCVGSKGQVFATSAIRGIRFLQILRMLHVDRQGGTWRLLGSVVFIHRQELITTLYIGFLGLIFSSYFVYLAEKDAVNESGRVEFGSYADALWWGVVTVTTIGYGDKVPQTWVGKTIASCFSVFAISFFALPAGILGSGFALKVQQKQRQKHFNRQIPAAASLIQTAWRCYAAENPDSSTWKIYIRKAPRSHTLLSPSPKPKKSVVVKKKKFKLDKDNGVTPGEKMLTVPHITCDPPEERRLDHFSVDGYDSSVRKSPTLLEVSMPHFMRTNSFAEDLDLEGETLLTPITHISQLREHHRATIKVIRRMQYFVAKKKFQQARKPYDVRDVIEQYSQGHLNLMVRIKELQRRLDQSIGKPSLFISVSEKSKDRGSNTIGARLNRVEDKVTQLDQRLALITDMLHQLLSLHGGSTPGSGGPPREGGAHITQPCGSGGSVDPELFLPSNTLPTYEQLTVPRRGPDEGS
KCNQ1 act – potentiators or activators of human KCNQ1 potassium channel; P51787; CHO-K1 KCNQ1, thallium flux FluxOR fluorescence; hits give high values; B-score at 10 µM; 310,000 tested, 0.35% active;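 active means fluorescence ratio B-score, a plate-corrected score, at least three library SD, with initial intensity B-score within 5 SD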
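Assay system: CHO-K1 cells stably expressing KCNQ1; Medium: assay buffer with matched DMSO; Also added: K+/Tl+ depolarizing stimulus; Dosing: single dose; Timing: dye 90 min, compound 20 min, room temperature; Measured by: kinetic FluxOR thallium fluorescence, 10-s 1-Hz baseline, 110-s post-stimulus read; Read-out: peak-minus-minimum fluorescence over initial fluorescence, negative-control normalized, B-scored.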
KCNK9 block – human KCNK9 channel inhibition. 310,000 tested, 1.2% active. AID 488922. Q9NPC2. HEK293 KCNK9, FluxOR thallium flux fluorescence; hits give low values. B-score at 10 µM;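 active means ratio B-score over 3 SD below the library mean, with starting fluorescence within 5 SD of its mean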;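 further: negative B-score means less thallium flux so channel inhibition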
Kir21 inh – Kir2.1 (mouse) channel inhibition | HEK293-Kir2.1, FluxOR thallium flux fluorescence; hits give low values | 310,000 tested, 0.85% active | AID 1672 | B-score at 10 µM;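 active means fluorescence ratio B-score at or below minus 3 SD of library scores, with starting-brightness B-score within 2 SD, cut at about -4.2 in these data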;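 further: channel flux triggered by added potassium and thallium sulfate stimulus; B-score of peak minus minimum fluorescence over baseline after thallium stimulus; more negative B-score means stronger Kir2.1 block with less thallium influx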
KCNK3 block – human KCNK3 channel inhibition, primary screen | O14649 | CHO-KCNK3 thallium flux, FluxOR fluorescence; hits give low values | B-score at 10 µM | 340,000 tested, 0.84% active;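 active means B-score under library mean minus 4 SD, starting fluorescence ratio at most library mean plus 5 SD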;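 further: more negative B-score means stronger inhibition of thallium flux through KCNK3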
hERG protect – compounds protecting human hERG from proarrhythmic drug block; Q12809; CHO-hERG, FluxOR thallium flux, dofetilide IC70 present; activation (rescue from dofetilide block), less the hit threshold, % at 10 µM; 310,000 tested, 0.51% active; AID 1511;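 active means activation above the mean of controls blocked by dofetilide plus 5 SD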;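 further: thallium influx through hERG after potassium depolarization seen as dye fluorescence rise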
* = called active by the depositor; i = inactive; nt = no result shown. Hits are enriched below; roughly 3.7% of the tested compounds scored in any of these assays.

SMILES	KCNQ1 block	KCNQ1 act	KCNK9 block	Kir21 inh	KCNK3 block	hERG protect
CCC(C)n1c(SCC(=O)Nc2cc(C)on2)nc2ccccc2c1=O (stereo unspecified)	i	i	i	0.03	i	-5
Cc1cccc(-c2nnc(NC(=O)c3ccc(Cl)cc3)o2)c1	i	9*	i	-0.24	i	-12
CN(C)CCCN1C(=O)c2cccc3c(Br)ccc(c23)C1=O	i	i	i	-2.6	i	-24
Cc1cc(CN(C)C(=O)c2cc(COc3ccc(C)c(C)c3)on2)on1	i	i	i	-1.2	i	-14
CCOc1nc(Nc2ccc(F)cc2)nc(N2CCN(c3ccc(OC)cc3)CC2)n1	i	i	i	-0.29	i	-9
CCOC(=O)c1c(-c2ccccc2)oc2ccc(OCC(O)CNCCN(C)C)cc12 (stereo unspecified)	i	i	i	-5.2*	i	-11
Cc1ccc(S(=O)(=O)NC(C(=O)Oc2ccc3c(C(F)(F)F)cc(=O)oc3c2)c2ccccc2)cc1 (stereo unspecified)	6*	i	i	-3.4	i	-12
CCCCNc1ccc2nsnc2c1[N+](=O)[O-]	i	i	i	1.7	i	-6
COc1cccc(NC(=O)CN(C)C(=O)c2ccc3c(c2)C(=O)N(CCC(C)C)C3=O)c1	nt	nt	nt	nt	i	nt
COc1ccc(NC(=O)CSc2n[nH]c(-c3ccccc3)n2)cc1S(N)(=O)=O	nt	nt	nt	nt	i	nt
Cc1c(NC(=O)CN2C(=O)NC(C)(c3ccccc3)C2=O)c(=O)n(-c2ccccc2)n1C (stereo unspecified)	i	i	i	-0.03	i	5.8*
COc1ccccc1/C=C(/C(=O)OCC(=O)Nc1ccc(N(C)C)cc1)c1ccccc1	i	i	i	0	i	-11
O=C(O)C1(c2ccccc2)CCN(S(=O)(=O)c2cccs2)CC1	i	i	i	1.9	i	5.2*
CCOC(=O)c1ccc(NC(=S)Nc2ccccc2)cc1	i	i	i	1.1	i	-14
CCOC(=O)C1CCN(c2ncnc3c2oc2ccccc23)CC1	i	i	i	-2	-9.9*	-19
CC(C)(CNC(=O)c1ccc(-c2ccccc2Cl)o1)N1CCOCC1	i	i	i	0.04	i	-4
COC(=O)C1(C)COP(=O)(NC23CC4CC(CC(C4)C2)C3)OC1 (stereo unspecified)	nt	nt	nt	nt	i	nt
O=C(Cn1nnc(-c2cccc(C(F)(F)F)c2)n1)N1CCCCCC1	i	i	i	-0.59	i	5.1*
C=CCc1ccccc1OCC(O)CNC(=O)c1ccccc1C(=O)O (stereo unspecified)	i	i	i	-1.2	i	-10
N#Cc1c(NC(=O)CSc2n[nH]c(Cc3ccccc3)n2)oc(-c2ccccc2)c1-c1ccccc1	9*	i	i	0.42	i	-7
Cc1c(C)n2c(SCC(=O)NCc3ccc4c(c3)OCO4)nnc2[nH]c1=O	i	i	i	-1.7	i	-8
CCN1C(=S)N[C@@H](c2cccc(F)c2)C(C(=O)OC)=C1C	i	i	i	-1.8	i	-9
CC1Oc2ccccc2N(CC(=O)N2CCCCCC2)C1=O (stereo unspecified)	i	22*	i	0.06	i	2
COc1cc(OC)c(OC)cc1CNC(=O)CCN1C(=O)c2cccc([N+](=O)[O-])c2C1=O	i	i	i	-1.1	i	-11
CCNC(=O)CSc1nnc(-c2cccc(S(=O)(=O)N(CC)CC)c2)n1CCc1ccccc1	i	i	i	0.02	i	-8
C=CCn1c(CSc2nc3ccccc3s2)nnc1SCC(=O)NCc1ccccc1	i	i	i	-5.2*	i	-6
Cc1[nH]c2ccccc2c1/C=N/NC(N)=S	i	i	i	-0.04	i	-12
COc1ccccc1C(=O)NC(=S)NNC(=O)c1sc2ccccc2c1Cl	i	46*	i	0.39	i	86*
COC(=O)c1ccccc1S(=O)(=O)N1CCC(C(=O)N(C)CCOc2ccccc2)CC1	i	i	i	0.7	i	-14
O=C(N[C@@H](Cc1ccccc1)C(=O)OCc1ccccc1)c1nc[nH]c1C(=O)N1CCc2ccccc2C1	6*	i	i	1.4	i	-8

Source: PubChem BioAssay (Johns Hopkins Ion Channel Center)
